Legend:
Type in all cases: protein assay
[1] = molecular target: Alpha-1,2-mannosidase (BT_2948) (Bacteroides thetaiotaomicron, UniProt Q8A3K6); assay: Inhibition of Bacteroides thetaiotaomicron GH92 alpha-mannosidase 2948 assessed as reduction of mannose release using 4NP-mannopyranoside substrate
Procedure, shortened: (§1)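 Recombinant His-tagged GH92 enzymes were expressed in E. coli Tuner or B834 and purified by IMAC. Mannose release was measured at 37 °C in 100 mM MOPS, pH 7.0, with 2 mM CaCl2. The read-out was a coupled-enzyme mannose detection system with ATP and NADP+ at 1 mM, following NADPH at 340 nm. At least five inhibitor concentrations were tested, with substrate ≪ Km. Ki was taken from the x-intercept of […] versus inhibitor concentration.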

[2] = molecular target: T1, Alpha-1,2-mannosidase (BT_2199) (Bacteroides thetaiotaomicron, UniProt Q8A5N9); assay: Inhibition of Bacteroides thetaiotaomicron GH92 alpha-mannosidase 2199 assessed as reduction of mannose release using 4NP-mannopyranoside substrate
T1 sequence (Q8A5N9 whole entry): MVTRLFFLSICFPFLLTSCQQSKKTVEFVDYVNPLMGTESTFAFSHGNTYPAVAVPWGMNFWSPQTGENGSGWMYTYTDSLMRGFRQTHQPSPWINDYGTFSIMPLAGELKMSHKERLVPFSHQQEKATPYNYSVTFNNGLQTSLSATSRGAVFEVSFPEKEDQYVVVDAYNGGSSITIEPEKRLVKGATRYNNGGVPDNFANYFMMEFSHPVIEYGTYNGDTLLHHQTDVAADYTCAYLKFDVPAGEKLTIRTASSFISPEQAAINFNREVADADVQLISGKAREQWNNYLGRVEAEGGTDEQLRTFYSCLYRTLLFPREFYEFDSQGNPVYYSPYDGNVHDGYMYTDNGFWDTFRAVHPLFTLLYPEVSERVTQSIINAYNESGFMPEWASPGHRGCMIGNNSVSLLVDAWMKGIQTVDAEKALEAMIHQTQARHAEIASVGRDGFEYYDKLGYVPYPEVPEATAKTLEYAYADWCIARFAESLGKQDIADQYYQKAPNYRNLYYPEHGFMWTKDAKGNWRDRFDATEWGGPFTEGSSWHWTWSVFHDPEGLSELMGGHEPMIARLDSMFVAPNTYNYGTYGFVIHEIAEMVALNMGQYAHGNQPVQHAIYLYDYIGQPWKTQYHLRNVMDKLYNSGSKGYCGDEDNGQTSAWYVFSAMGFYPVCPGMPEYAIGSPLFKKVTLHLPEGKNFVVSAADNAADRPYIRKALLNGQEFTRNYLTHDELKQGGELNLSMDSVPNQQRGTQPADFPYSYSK
Procedure, shortened: (§2)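 Recombinant enzymes expressed in E. coli. Bt3990 was purified by IMAC, anion exchange and size exclusion; Bt2199 by IMAC only. Ki was measured with at least five inhibitor concentrations at a substrate concentration ≪ Km for each enzyme. Ki was taken as the x-axis intercept of a plot of […] against inhibitor concentration.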

[3] = molecular target: Alpha-1,2-mannosidase (BT_3858) (Bacteroides thetaiotaomicron, UniProt Q8A113); assay: Inhibition of Bacteroides thetaiotaomicron GH92 alpha-mannosidase 3858 assessed as reduction of mannose release using 4NP-mannopyranoside substrate; procedure, shortened: as §1
[4] = molecular target: Alpha-1,2-mannosidase (BT_3994) (Bacteroides thetaiotaomicron, UniProt Q8A0M7); assay: Inhibition of Bacteroides thetaiotaomicron GH92 alpha-mannosidase 3994 assessed as reduction of mannose release using 4NP-mannopyranoside substrate; procedure, shortened: as §1
[5] = molecular target: Alpha-1,2-mannosidase family protein (BT_4093) (Bacteroides thetaiotaomicron, UniProt Q8A0C8); assay: Inhibition of Bacteroides thetaiotaomicron GH92 alpha-mannosidase 4093 assessed as reduction of mannose release using 4NP-mannopyranoside substrate; procedure, shortened: as §1
[6] = molecular target: Alpha-1,2-mannosidase (BT_3965) (Bacteroides thetaiotaomicron, UniProt Q8A0Q6); assay: Inhibition of Bacteroides thetaiotaomicron GH92 alpha-mannosidase 3965 assessed as reduction of mannose release using 4NP-mannopyranoside substrate; procedure, shortened: as §1
[7] = molecular target: Alpha-1,2-mannosidase (BT_1878) (Bacteroides thetaiotaomicron, UniProt Q8A6K3); assay: Inhibition of Bacteroides thetaiotaomicron GH92 alpha-mannosidase 1878 assessed as reduction of mannose release using 4NP-mannopyranoside substrate; procedure, shortened: as §1
[8] = molecular target: Alpha-1,2-mannosidase, putative (BT_3130) (Bacteroides thetaiotaomicron, UniProt Q8A325); assay: Inhibition of Bacteroides thetaiotaomicron GH92 alpha-mannosidase 3130 assessed as reduction of mannose release using 4NP-mannopyranoside substrate; procedure, shortened: as §1
[9] = molecular target: Alpha-1,2-mannosidase (BT_3991) (Bacteroides thetaiotaomicron, UniProt Q8A0N0); assay: Inhibition of Bacteroides thetaiotaomicron GH92 alpha-mannosidase 3991 assessed as reduction of mannose release using 4NP-mannopyranoside substrate; procedure, shortened: as §1
[10] = molecular target: Glycoside hydrolase family 92 (BT_3962) (Bacteroides thetaiotaomicron, UniProt Q8A0Q9); assay: Inhibition of Bacteroides thetaiotaomicron GH92 alpha-mannosidase 3962 assessed as reduction of mannose release using 4NP-mannopyranoside substrate; procedure, shortened: as §1
[11] = molecular target: Alpha-1,2-mannosidase (BT_4092) (Bacteroides thetaiotaomicron, UniProt Q8A0C9); assay: Inhibition of Bacteroides thetaiotaomicron GH92 alpha-mannosidase 4092 assessed as reduction of mannose release using 4NP-mannopyranoside substrate; procedure, shortened: as §1
[12] = molecular target: Glycoside hydrolase family 92 (BT_3963) (Bacteroides thetaiotaomicron, UniProt Q8A0Q8); assay: Inhibition of Bacteroides thetaiotaomicron GH92 alpha-mannosidase 3963 assessed as reduction of mannose release using 4NP-mannopyranoside substrate; procedure, shortened: as §1
[13] = molecular target: Alpha-1,2-mannosidase, putative (BT_4073) (Bacteroides thetaiotaomicron, UniProt Q8A0E8); assay: Inhibition of Bacteroides thetaiotaomicron GH92 alpha-mannosidase 4073 assessed as reduction of mannose release using 4NP-mannopyranoside substrate; procedure, shortened: as §1
[14] = molecular target: Alpha-1,2-mannosidase (BT_3784) (Bacteroides thetaiotaomicron, UniProt Q8A182); assay: Inhibition of Bacteroides thetaiotaomicron GH92 alpha-mannosidase 3784 assessed as reduction of mannose release using 4NP-mannopyranoside substrate; procedure, shortened: as §1
[15] = molecular target: Alpha-1,2-mannosidase family protein (BT_1032) (Bacteroides thetaiotaomicron, UniProt Q8A8Y5); assay: Inhibition of Bacteroides thetaiotaomicron GH92 alpha-mannosidase 1032 assessed as reduction of mannose release using 4NP-mannopyranoside substrate; procedure, shortened: as §1
[16] = molecular target: Alpha-1,2-mannosidase (BT_3990) (Bacteroides thetaiotaomicron, UniProt Q8A0N1); assay: Inhibition of Bacteroides thetaiotaomicron GH92 alpha-mannosidase 3990 assessed as reduction of mannose release using 4NP-mannopyranoside substrate; procedure, shortened: as §2

Sequence of Alpha-1,2-mannosidase family protein (BT_4093) (Q8A0C8 whole entry, change not shown): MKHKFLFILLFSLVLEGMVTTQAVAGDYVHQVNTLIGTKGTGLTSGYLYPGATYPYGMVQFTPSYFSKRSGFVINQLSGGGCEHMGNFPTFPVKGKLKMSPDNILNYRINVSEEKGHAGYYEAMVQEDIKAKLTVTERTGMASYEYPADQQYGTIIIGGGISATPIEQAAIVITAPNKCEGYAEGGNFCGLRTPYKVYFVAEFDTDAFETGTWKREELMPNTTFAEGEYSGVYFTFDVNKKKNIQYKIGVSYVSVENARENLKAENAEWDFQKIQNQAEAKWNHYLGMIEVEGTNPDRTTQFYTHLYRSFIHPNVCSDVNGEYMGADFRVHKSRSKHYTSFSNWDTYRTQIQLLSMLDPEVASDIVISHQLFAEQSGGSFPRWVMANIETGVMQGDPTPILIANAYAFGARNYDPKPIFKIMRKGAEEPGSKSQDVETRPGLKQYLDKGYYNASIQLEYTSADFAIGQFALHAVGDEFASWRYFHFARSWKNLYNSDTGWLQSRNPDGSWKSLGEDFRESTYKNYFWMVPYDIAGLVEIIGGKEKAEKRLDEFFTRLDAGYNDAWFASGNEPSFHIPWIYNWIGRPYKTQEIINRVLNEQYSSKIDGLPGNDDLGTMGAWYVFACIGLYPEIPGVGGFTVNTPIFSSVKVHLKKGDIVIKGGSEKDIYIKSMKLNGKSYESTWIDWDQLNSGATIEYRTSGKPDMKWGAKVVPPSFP
Sequence of Alpha-1,2-mannosidase (BT_3858) (Q8A113 whole entry, change not shown): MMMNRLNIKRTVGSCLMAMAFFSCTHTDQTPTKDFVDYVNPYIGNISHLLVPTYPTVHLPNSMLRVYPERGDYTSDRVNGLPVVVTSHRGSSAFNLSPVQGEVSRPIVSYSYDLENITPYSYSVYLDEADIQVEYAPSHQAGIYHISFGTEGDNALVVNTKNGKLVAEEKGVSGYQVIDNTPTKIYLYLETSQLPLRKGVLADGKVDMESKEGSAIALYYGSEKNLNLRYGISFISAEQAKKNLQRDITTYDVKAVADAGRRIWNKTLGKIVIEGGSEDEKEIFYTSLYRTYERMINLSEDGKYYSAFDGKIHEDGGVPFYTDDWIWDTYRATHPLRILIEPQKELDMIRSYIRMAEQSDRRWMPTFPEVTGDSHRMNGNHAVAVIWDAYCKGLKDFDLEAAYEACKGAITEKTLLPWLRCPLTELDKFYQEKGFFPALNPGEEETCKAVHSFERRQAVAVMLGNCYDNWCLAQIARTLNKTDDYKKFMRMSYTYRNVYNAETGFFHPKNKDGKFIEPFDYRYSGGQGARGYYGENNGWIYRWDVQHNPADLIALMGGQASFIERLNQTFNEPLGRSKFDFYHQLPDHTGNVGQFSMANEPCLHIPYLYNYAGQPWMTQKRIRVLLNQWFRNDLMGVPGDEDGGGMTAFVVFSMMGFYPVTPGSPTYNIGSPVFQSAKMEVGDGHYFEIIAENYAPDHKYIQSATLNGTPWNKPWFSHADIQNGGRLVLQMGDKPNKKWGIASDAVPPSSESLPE
Sequence of Alpha-1,2-mannosidase (BT_3965) (Q8A0Q6 whole entry, change not shown): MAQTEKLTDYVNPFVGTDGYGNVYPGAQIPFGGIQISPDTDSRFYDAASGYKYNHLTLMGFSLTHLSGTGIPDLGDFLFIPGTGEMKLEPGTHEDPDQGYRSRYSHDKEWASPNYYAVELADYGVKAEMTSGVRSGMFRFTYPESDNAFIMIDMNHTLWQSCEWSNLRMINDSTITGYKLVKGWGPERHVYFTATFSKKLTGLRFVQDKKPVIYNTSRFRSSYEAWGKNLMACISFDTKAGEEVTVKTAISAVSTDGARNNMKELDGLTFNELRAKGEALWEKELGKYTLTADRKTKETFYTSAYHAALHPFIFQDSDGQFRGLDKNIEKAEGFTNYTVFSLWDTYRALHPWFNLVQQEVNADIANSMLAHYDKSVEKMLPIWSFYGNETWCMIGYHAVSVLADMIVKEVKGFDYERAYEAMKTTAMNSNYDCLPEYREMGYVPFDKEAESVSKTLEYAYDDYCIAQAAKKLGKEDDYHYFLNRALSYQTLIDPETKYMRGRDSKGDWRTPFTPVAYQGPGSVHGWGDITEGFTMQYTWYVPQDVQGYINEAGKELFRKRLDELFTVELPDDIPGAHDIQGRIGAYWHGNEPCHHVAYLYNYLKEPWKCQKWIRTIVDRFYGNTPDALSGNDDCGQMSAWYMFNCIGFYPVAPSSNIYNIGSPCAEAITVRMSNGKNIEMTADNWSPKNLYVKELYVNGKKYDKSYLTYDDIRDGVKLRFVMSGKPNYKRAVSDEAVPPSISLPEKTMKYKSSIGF
Sequence of Alpha-1,2-mannosidase (BT_4092) (Q8A0C9 whole entry, change not shown): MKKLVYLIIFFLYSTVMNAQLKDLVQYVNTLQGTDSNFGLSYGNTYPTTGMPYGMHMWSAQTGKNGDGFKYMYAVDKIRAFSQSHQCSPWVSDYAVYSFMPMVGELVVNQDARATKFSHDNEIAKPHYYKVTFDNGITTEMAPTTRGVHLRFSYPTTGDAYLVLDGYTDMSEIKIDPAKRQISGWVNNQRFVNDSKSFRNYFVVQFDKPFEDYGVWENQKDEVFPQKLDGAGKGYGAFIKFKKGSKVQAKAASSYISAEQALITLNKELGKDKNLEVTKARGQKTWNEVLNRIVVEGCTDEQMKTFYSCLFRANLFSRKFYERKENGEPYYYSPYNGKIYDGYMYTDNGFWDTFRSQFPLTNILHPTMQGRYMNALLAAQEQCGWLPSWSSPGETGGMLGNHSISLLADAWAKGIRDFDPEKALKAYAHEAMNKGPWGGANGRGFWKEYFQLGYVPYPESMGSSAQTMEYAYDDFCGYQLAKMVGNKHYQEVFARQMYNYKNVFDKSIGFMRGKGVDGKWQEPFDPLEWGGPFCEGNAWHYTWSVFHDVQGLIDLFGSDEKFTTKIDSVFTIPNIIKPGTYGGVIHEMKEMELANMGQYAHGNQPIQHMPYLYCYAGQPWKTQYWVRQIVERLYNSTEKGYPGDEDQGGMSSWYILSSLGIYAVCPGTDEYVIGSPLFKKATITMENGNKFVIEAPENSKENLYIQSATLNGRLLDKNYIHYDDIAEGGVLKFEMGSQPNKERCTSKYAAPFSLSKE
Sequence of Alpha-1,2-mannosidase (BT_3994) (Q8A0M7 whole entry, change not shown): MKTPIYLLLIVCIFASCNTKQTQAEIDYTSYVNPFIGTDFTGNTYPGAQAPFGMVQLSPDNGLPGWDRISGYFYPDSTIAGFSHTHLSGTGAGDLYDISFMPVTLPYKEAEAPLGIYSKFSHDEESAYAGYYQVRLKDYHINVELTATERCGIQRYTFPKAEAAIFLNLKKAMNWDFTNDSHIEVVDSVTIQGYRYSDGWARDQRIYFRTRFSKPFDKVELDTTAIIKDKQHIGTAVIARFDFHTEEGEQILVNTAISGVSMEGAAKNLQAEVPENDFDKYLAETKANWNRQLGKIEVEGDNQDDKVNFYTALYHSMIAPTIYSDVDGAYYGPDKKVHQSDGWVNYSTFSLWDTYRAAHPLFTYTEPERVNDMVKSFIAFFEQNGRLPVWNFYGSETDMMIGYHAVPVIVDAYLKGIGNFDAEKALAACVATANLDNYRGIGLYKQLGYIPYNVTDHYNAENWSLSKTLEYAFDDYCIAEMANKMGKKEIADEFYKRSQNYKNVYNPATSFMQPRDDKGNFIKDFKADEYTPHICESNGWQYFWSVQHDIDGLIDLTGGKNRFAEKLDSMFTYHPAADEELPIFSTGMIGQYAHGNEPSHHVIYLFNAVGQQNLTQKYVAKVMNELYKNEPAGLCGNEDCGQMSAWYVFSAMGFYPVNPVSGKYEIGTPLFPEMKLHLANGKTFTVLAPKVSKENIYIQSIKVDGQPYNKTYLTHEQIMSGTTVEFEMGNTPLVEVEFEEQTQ
Sequence of Alpha-1,2-mannosidase (BT_2948) (Q8A3K6 whole entry, change not shown): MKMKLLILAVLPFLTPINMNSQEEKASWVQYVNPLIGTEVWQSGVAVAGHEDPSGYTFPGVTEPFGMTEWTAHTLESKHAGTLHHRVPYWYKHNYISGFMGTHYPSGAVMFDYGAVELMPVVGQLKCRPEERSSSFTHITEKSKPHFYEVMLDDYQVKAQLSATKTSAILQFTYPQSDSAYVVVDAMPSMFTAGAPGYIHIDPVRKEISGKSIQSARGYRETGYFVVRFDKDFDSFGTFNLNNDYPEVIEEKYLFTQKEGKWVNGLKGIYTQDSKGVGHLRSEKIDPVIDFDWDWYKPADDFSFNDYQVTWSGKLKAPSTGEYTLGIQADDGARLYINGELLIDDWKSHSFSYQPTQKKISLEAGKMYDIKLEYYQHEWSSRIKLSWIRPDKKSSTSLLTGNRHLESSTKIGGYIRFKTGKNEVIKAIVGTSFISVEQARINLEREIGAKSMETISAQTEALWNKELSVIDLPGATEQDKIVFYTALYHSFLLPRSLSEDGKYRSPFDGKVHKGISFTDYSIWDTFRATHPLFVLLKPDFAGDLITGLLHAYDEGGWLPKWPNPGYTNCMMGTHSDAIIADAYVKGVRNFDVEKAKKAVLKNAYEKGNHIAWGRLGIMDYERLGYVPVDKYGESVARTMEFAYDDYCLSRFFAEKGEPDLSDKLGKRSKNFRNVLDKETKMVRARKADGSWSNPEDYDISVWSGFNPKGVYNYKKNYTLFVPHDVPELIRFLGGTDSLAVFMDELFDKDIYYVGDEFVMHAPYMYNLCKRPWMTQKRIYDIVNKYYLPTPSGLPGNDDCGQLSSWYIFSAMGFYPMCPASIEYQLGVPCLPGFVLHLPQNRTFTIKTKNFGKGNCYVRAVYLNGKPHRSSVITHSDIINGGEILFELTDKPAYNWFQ

SMILES	Ki [1] [µM]	Ki [2] [µM]	Ki [3] [µM]	Ki [4] [µM]	Ki [5] [µM]	Ki [6] [µM]	Ki [7] [µM]	Ki [8] [µM]	Ki [9] [µM]	Ki [10] [µM]	Ki [11] [µM]	Ki [12] [µM]	Ki [13] [µM]	Ki [14] [µM]	Ki [15] [µM]	Ki [16] [µM]
OC[C@@H]1[C@@H](O)[C@H](O)[C@H](O)c2nccn21 [MANNOIMIDAZOLE]	70	90	260	43	860	0.4	1800	1	46	270	1600	790	360	5800	600	
OC[C@H]1NC[C@@H](O)[C@@H](O)[C@@H]1O [DEOXYMANNOJIRIMYCIN]		13000														12000
